Measurements reported in ChEMBL document CHEMBL4513216, “Probing the Open Global Health Chemical Diversity Library for Multistage-Active Starting Points for Next-Generation Antimalarials” (ACS Infect Dis, 2020).

Assay: Toxicity liver stage against HepG2, at 10uM
Format: cell-based
Set-up: test concentration 10 uM, cell line HepG2-A16-CD81EGFP
Settings: human, HepG2-A16-CD81EGFP cells; read-out: INHIBITION
Method in brief: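 Uninfected HepG2-A16-CD81EGFP cells, 3 × 10^3 per well, 1536-well, plated on prespotted compound at 10 μM final, parasite-free screening media added to match infected plates; puromycin 10 μM positive, DMSO 0.5% negative; run in parallel with 48 h PbLuc assay at 37 °C, 5% CO2; viability by CellTiter-Glo luminescence, normalized to controls.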

SMILES | cytotoxicity at 10 µM
CCn1c(=NC(=O)CSCC(=O)Nc2nccs2)sc2ccccc21 | -2.17%
c1ncc2c(n1)CN(CC1CCCCO1)CC2 (centres undefined) | 2.93%
CCS(=O)(=O)N1CCc2ccc(NC(=O)Nc3ccccc3)cc21 | 42.2%
Cc1cc(C(=O)N2CCN(c3nc4c(C(C)C)cccc4s3)CC2)on1 | 6.64%
CCc1cc(=O)[nH]c(-n2nc(C3CC3)cc2NC(=O)C2CC2)n1 | 26.5%
Cc1nc(-n2nc(C3CC3)cc2NC(=O)C(C)C)[nH]c(=O)c1C | 54.5%
CC(=O)N(C)CC(=O)Nc1cnc(-n2ccnc2C)nc1 | 3.86%
O=C(NC1CC1)c1cnc(-c2noc3cc(N4CCCCC4)ccc23)s1 | 46%
COCCNC(=O)Cn1c(C)cc2nc(SC)n(CC(C)C)c(=O)c21 | -14.6%
COc1ccc(-c2nnsc2C(=O)N2CCC(C(N)=O)CC2)cc1 | -1.7%
COCCCNC1N=C(n2nc(C)cc2C)Nc2sc3c(c21)CCCC3 (centres undefined) | 10.6%
O=C(c1ccc(COc2ccc(Cl)cc2)o1)N1N=CCC1(O)C(F)(F)F (centres undefined) | 30%
O=C1CC(c2ccc(C(=O)O)cc2)c2c(sc3c2CCCC3)N1 (centres undefined) | -5.14%
Cc1cc2c(cc1Cl)C=CC1(CCN(C(=O)N3CCOCC3)CC1)O2 | 23.2%
CC(C)Nc1cc(-c2c[nH]nc2C2CCN(C(=O)C3CCC3)C2)ccn1 (centres undefined) | 81.8%
CC(C)C[C@H](N)COc1cccc(F)c1Oc1ccc(Cl)cc1 | 84.7%
Cc1ccc(Nc2nccc(C3CCN(CC(N)=O)C3)n2)nc1 (centres undefined) | -16.7%
Cc1ccc(Oc2cc(F)ccc2O[C@@H]2CCC[C@@H](N)[C@H]2O)cc1 | -3.89%
COc1cc(C)c(CN2CCc3nc4ccsc4c(=O)n3CC2)cc1C | -15.7%
COc1ccc(CN2CCc3nc4ccsc4c(=O)n3CC2)c(C)c1C | 67.3%
Cc1ccc(S(=O)(=O)N2C[C@H]3C[C@H](NC(=O)c4ccccn4)[C@H]3C2)cc1 | 64.3%
Cc1cc(-c2cnc(NCc3ccc4c(c3)OCO4)nc2C(C)C)on1 | -1.23%

SMILES | cytotoxicity at 10 µM
Cc1ccc([C@]2(O)CC[C@H]3CN(Cc4ccc(Cl)cc4Cl)C[C@H]32)nc1 | 8.32%
CN(C)S(=O)(=O)N1CCC(c2cccc(Cc3ccccc3Cl)n2)CC1 | 55.9%
Cc1nccn1-c1cccc(N2CCC(OCC3CCCCO3)CC2)n1 (centres undefined) | 11.3%
COC(=O)c1ncccc1N1CCCCC1 | -8.77%
CCN(C)S(=O)(=O)N1CCCC(c2nc(-c3ccccc3)c[nH]2)C1 (centres undefined) | -8.02%
COc1cc(NC(=O)N(C)C(C2CC2)C2CC2)ncn1 | -6.69%
Cc1noc(C)c1CN(C)CCc1nc(-c2cccc(Cl)c2)no1 | 16.6%
COC(=O)CCN(C)C(=O)c1csc(Cc2ccccc2F)n1 | 9.38%
Cc1csc(N2CCCN(c3cc(C)nc(C)c3C#N)CC2)n1 | 22.6%
Cc1nn(C)c(C)c1CCNC(C)c1ccc(-n2ccnc2C)cc1 (centres undefined) | 31.6%
O=C(Nc1nccs1)C1CCCN1Cc1ccccn1 (centres undefined) | -20%
c1cnnc(N2CCCC2CNCCc2cccs2)c1 (centres undefined) | -0.555%
CC(C(=O)Nc1sccc1C(N)=O)N(C)CCOc1ccccc1 (centres undefined) | 2.59%
c1ccc(C2CCCN(c3cncc(-n4cccn4)n3)CC2)cc1 (centres undefined) | 48%
CCCS(=O)(=O)CC(=O)N1CCCC1c1noc(C2CC2)n1 (centres undefined) | 3.34%
COc1ccc(Br)c(C(=O)NCC2CC2)c1 | 23.4%
COCCN1CCN(CCS(=O)(=O)c2cccc(OC)c2)CC1 | -1.33%
N#Cc1ccc(OCC(O)CN2CCN(c3nccs3)CC2)cc1 (centres undefined) | 2.06%
Cc1nc(COc2ccc(CNCCn3cccn3)cc2)cs1 | -8.96%
C=C(C)CN1CCC(NC(=O)NCCc2ccccc2OC)CC1 | 14.2%
COCC(=O)NCc1cccc(OCCN(C)C2CCOCC2)c1 | 8.35%
O=C(CN1CCCC1Cn1cncn1)NCC1(c2ccccc2)CC1 (centres undefined) | 4.74%

SMILES | cytotoxicity at 10 µM
Cc1nc(C)n(CC2CCCN2CC(=O)NCCc2ccsc2)n1 (centres undefined) | 0.932%
O=C(c1c[nH]c(=O)[nH]1)N1CCc2ccccc21 | 81.9%
Cc1cn2c(n1)C(CNCC1=Cc3cc(Cl)ccc3OC1)CCC2 (centres undefined) | 33.3%
CC(C)n1nc2c(cc1=O)CN(c1ncnc3sccc13)CC2 | 49.7%
COC(=O)c1sc(NCc2ccc(N3CCC(O)CC3)c(F)c2)nc1Cl | 44.5%
Cc1ccc(-c2nc(CSCCC(=O)NC(N)=O)co2)cc1 | -2.69%
Fc1cccc2ncnc(NCC3(N4CCOCC4)CCSC3)c12 (centres undefined) | 50.6%
N#Cc1ccc(CN(CC(N)=O)C2CCCC2)cc1 | 38%
CCc1nc(CN2CCCC(Nc3ncnc4ccsc34)C2)no1 (centres undefined) | 52.2%
Cc1ncc(C(=O)NC2CCN(CCOc3ccc(Br)cc3)CC2)s1 | 7.28%
CN1CCOC(C(=O)Nc2ccc3c(c2)nc(C(C)(C)C)n3C)C1 (centres undefined) | -1.8%
CC1CCN(c2nc3c(cnn3-c3ccccc3)c(=O)[nH]2)CC1 | -9.5%
CCc1nc(CN2CCN(c3ncnc4cc(F)ccc34)CC2)no1 | 41.5%
NC(=O)C1CN(C(=O)Nc2cc(Cl)cc(Cl)c2)CCO1 (centres undefined) | 55.1%
Cc1ccc(CN2CCC3(CC2)C(=O)NCCN3CC2CC2)o1 | -66.8%
Cc1cn2c(=O)c(-c3ccnc(N(C)C4CCCCC4)n3)cnc2s1 | 9.49%
Cc1cncc(NC(=O)c2ccc(CN3CC[C@H](O)C3)cc2)c1 | 12.4%
Cc1noc(-c2ccnc(Oc3ccc(CN4CCCC4)cc3C)c2)n1 | 51.4%
CC(C)c1cc(NCc2csc(N(C)C)n2)nc(N)n1 | 31.8%
Cc1cnc(C)c(Oc2ccc(CN3CCCC3)cc2Cl)n1 | -1.37%
Cc1ccccc1OC1CN(Cc2c(C)nc3ccccn23)C1 | 43.3%
CN(Cc1cccc(-n2cccn2)c1)c1cc(N2CCCC2)nc(N)n1 | 51.6%

SMILES | cytotoxicity at 10 µM
CN(C)CCNC(=O)c1ccc(S(=O)(=O)N[C@@H]2CCNC2)cc1 | -49.2%
O=S1(=O)CCC(CNc2cc(-c3ccccc3)nc3ccnn23)C1 (centres undefined) | 61.2%
Cc1[nH]c2ccc(Cl)cc2c1CCNc1ncnc2c1CCNC2 | 22.4%
COc1cc(Oc2ccc(C(F)(F)F)cn2)ccc1CN1CCCC1 | 51.5%
OCC1(Cc2ccc(Cl)cc2)CCN(Cc2cccnc2)CC1 | -45.6%
CCc1[nH]c2c(CNc3cc(C)nc(NC)n3)cc(C)cc2c1C | -41%
Cc1ccccc1N1CCN(c2nc(N(C)C)nc3c2CCNC3)CC1 | 8.97%
NCC1CCN(C2CCN(c3ccc(-c4ccco4)cc3)CC2)C1 (centres undefined) | 93.9%
Cc1ccccc1CC1(CO)CCCN(c2ncnc3sccc23)C1 (centres undefined) | 27.5%
CCCc1cncnc1N1CCC(NCc2cc3ccccc3[nH]2)CC1 | 15.8%
Cc1c(-c2cnn(C)c2)nc(N)c(C#N)c1-c1ccc(CO)o1 | -117%
COc1ccccc1C1CCN(c2ccc3cc[nH]c3n2)CC1 | -6.78%
CC(C)(C)c1cn(CC2CCCN(c3cnc4ccccc4n3)C2)nn1 (centres undefined) | 42.9%
FC(F)(F)c1nc(NC2CCCCC2)c2ccccc2n1 | 29.7%
Cc1ccccc1-n1cc(-c2ccnc(NC(CO)C(C)C)n2)cn1 (centres undefined) | 7.12%
Nc1nc2c(c(NC3CCCC3)n1)CCN(C(=O)C1CCOC1)CC2 (centres undefined) | -129%
COCc1noc(-c2ccc(N3CCCCC3CO)nc2)n1 (centres undefined) | -2.38%
FC(F)(F)c1nc(NC2CCCC2)c2ccccc2n1 | 15.8%
CC(=O)c1ccc(N2CCC(CO)(CCOc3ccccc3)CC2)nc1 | 28.1%
Cc1ccccc1-c1noc(CN2CCC(N3CCNC3=O)CC2)n1 | 11.6%
O=C1NCCN1C1CCN(Cc2nc(-c3ccccc3)no2)CC1 | 30.3%
Cc1cnn(C2CN(Cc3nc(-c4ccccc4C)no3)C2)c1 | -10.6%

SMILES | cytotoxicity at 10 µM
O=C(c1cc(Cl)c[nH]1)N1CCCC(c2cc(C(F)(F)F)[nH]n2)C1 (centres undefined) | 18%
COc1cc(C(=O)Nc2nc(C)no2)cc(OC)c1Br | -8.78%
Cc1cccc(C(=O)NCc2ccc(N3CCCCCC3)nc2)n1 | -5.34%
CCc1cccc(N2CCC(NC(=O)c3ccco3)CC2)c1 | -4.38%
Cc1nc(C)n(CC2CN(Cc3nc4ccccc4s3)CCO2)n1 (centres undefined) | 44.4%
Cc1nc(C)n(CC2CCCN(c3ncnc4ccccc34)C2)n1 (centres undefined) | 17.4%
COc1c(CNCc2ccc(C(=O)N(C)C(C)C)cc2)c(C)nn1C | 33.2%
COc1c(C)cnc(CN2CCC(N(C)C(C)C(N)=O)CC2)c1C (centres undefined) | -3.38%
Cc1cccc(NC2CCN(C(=O)Nc3cc(F)cc(F)c3)CC2)n1 | -0.961%
Cc1ccoc1C(=O)NC1CCN(Cc2csc3c(F)cccc23)CC1 | 1.13%
c1ccc(Sc2ccc3c(c2)OCO3)c(CNC2=NCCN2)c1 | 17.6%
Cc1nnc(N2CC[C@H]3C[C@H](C(=O)N(C)C)O[C@@H]3C2)s1 | -80.9%
O=C1N(Cc2cccnc2)CCC12CCCN(c1ncccn1)C2 (centres undefined) | -10.9%
Cc1nnc(N2CC[C@@H](OCC3CC3)[C@@H](Cc3ccccc3)C2)s1 | 14.4%
O=C(NC1CC1)[C@@H]1CCO[C@@H]2CCN(CC3CCC3)C[C@@H]21 | -101%
O=C(NCc1cc(=O)n2c(n1)CN(CC1CC1)CCC2)c1ccsc1 | -103%
Fc1ccc(CN2CCO[C@H]3[C@H](OCc4ccncc4)CC[C@@H]32)cc1 | -26.7%
COc1ccc2c(c1)C1(CCNCC1)CC2NC1CC1 (centres undefined) | -117%
O=C(Cc1ccncc1)N1CCC2(CC1)CC(c1ccccc1)CO2 (centres undefined) | -86.1%
c1cnc(N2CCC3(CC2)CC(NCC2CC2)c2ccccc23)nc1 (centres undefined) | 22.4%
CC(C)c1nnc(N2C[C@H]3CC[C@@H](C2)N(Cc2ccccc2)C3)s1 | -3.86%
